According to ChEMBL document CHEMBL5120974, “Antitubercular Activity of Novel 2-(Quinoline-4-yloxy)acetamides with Improved Drug-Like Properties” (ACS Med Chem Lett, 2022):
Converted amounts (≈) assume the structure as drawn.

Key:
Assay type in all cases: functional
[1] = system: Mycobacterium tuberculosis; test: Antitubercular activity against Multidrug-resistant Mycobacterium tuberculosis clinical isolate PT12 assessed as bacterial growth inhibition incubated for 7 days by resazurin dye based assay; settings: PT12, 168 h, time 7 day
[2] = system: Mycobacterium tuberculosis; test: Antitubercular activity against Multidrug-resistant Mycobacterium tuberculosis clinical isolate PT20 assessed as bacterial growth inhibition incubated for 7 days by resazurin dye based assay; settings: PT20, 168 h, time 7 day
[3] = system: Mycobacterium tuberculosis; test: Antitubercular activity against Multidrug-resistant Mycobacterium tuberculosis clinical isolate PT2 assessed as bacterial growth inhibition incubated for 7 days by resazurin dye based assay; settings: PT2, 168 h, time 7 day
[4] = system: Mycobacterium tuberculosis; test: Antitubercular activity against Multidrug-resistant Mycobacterium tuberculosis qcrB-T313A mutant assessed as bacterial growth inhibition incubated for 7 days by resazurin dye based assay; settings: time 7 day
Outline: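 MIC measured against a spontaneous mutant selected for resistance to 2-(quinolin-4-yloxy)acetamides, with a fully sequenced genome and a single qcrB change (ACC to GCC at nucleotide 937, T313A substitution).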

Structure (SMILES): CO[C@H]1/C=C/O[C@@]2(C)Oc3c(C)c(O)c4c(O)c(c(/C=N/N5CCN(C)CC5)c(O)c4c3C2=O)NC(=O)/C(C)=C\C=C\[C@H](C)[C@H](O)[C@@H](C)[C@@H](O)[C@@H](C)[C@H](OC(C)=O)[C@@H]1C [RIFAMPIN]
- MIC [1]: > 48.6 µM
- MIC [2]: > 48.6 µM
- MIC [3]: > 48.6 µM

Structure (SMILES): NNC(=O)c1ccncc1 [ISONIAZID]
- MIC [4]: 2.3 µM (≈ 0.315 µg/mL)
- MIC [1]: 146 µM (≈ 20 µg/mL)

Structure (SMILES): COc1ccc2nc(C)cc(OCC(=O)Nc3ccc(N4CCCCC4)cc3)c2c1
- MIC [4]: >24.7 µM
- MIC [1]: 0.19 µM (≈ 0.077 µg/mL)
- MIC [2]: < 0.04 µM
- MIC [3]: < 0.04 µM

Structure (SMILES): CCc1cc(OCC(=O)Nc2ccc(N3CCCCC3)cc2)c2cc(OC)ccc2n1
- MIC [4]: >23.8 µM
- MIC [1]: 0.19 µM (≈ 0.0797 µg/mL)
- MIC [2]: < 0.04 µM
- MIC [3]: < 0.04 µM
